ATG4B inh: ATG4B protease inhibitors, primary screen, biochemical, fluorescence, uHTS | inhibition, % at 8.33 µM | ATG4B cleavage of LC3-PLA2, NBD-HPC fluorescence, 1 h | 340,000 tested, 0.51% active | AID 504462, 2011 | Cysteine protease ATG4B (Homo sapiens), Q9Y4P1; in the data active means inhibition above about 40%
Target sequence (Q9Y4P1 whole entry, looked up): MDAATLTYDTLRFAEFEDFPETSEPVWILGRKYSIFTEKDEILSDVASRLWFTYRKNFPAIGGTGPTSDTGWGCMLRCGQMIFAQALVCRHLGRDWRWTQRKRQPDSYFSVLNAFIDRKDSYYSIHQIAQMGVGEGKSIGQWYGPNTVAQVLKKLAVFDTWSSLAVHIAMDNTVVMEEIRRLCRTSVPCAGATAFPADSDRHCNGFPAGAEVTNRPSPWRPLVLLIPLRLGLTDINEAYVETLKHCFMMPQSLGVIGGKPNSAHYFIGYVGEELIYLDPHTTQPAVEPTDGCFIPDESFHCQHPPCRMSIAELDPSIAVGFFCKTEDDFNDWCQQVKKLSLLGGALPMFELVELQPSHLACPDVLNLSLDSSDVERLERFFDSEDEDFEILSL
TCR CD3 inh: inhibitors of human TCR-CD3 interaction, primary screen, biochemical, fluorescence, TAMRA-labeled TCR probe; 360,000 tested, 0.37% active; T-cell receptor (TCR); AID 651800, 2012; inhibition, % at 9.4 µM; in the data active means inhibition above about 19%;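 further: recombinant mutant TCR 2C K166C tagged with TAMRA read by polarization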
HTRA1 inh: HTRA1 serine protease inhibitors, primary screen, biochemical, fluorescence polarization, HTS; Q92743; recombinant HTRA1, FP-rhodamine activity-based probe; inhibition, % at 5.96 µM; 340,000 tested, 0.5% active; in the data active means inhibition above about 36%
mABHD4 FP: ABHD4 inhibitors, primary screen, biochemical, fluorescence polarization, mouse. (Lyso)-N-acylphosphatidylethanolamine lipase (Mus musculus), Q8VD66. purified mABHD4, FP-Rh probe fluorescence polarization. inhibition, % at 8.92 µM. 370,000 tested, 0.54% active;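 active means inhibition exceeding the mean over every tested compound plus 3 SD, cut at about 30% in these data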
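Doses – 8.92 µM, single dose · Material – wild-type mouse ABHD4 protein · Replication – single well per compound (singlicate) · Measure – percent inhibition of probe binding, normalized to plate controls · Schedule – 45 min compound pre-incubation plus 60 min probe step, 25 °C · Detection – fluorescence polarization with parallel and perpendicular emission, 525/598 nm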
SIAE inh: human SIAE inhibitors, primary screen, biochemical, fluorescence polarization, FP-Rh probe, 1536-well HTS. SIAE FP-Rh probe binding. 370,000 tested, 0.69% active. AID 1053197, 2014. Sialate O-acetylesterase (Homo sapiens), Q9HAT2. inhibition, % at 9.66 µM;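 active means inhibition above a cutoff: mean of compounds within the control limits plus 3 SD of those, cut at about 17% in these data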
PRMT1 FP inh: PRMT1 methyltransferase inhibitors, primary screen, biochemical, fluorescence polarization; Protein arginine N-methyltransferase 1 (Homo sapiens), Q99873; recombinant PRMT1, activity-based probe fluorescence polarization; inhibition, % at 2.79 µM; 370,000 tested, 1.3% active;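 active means inhibition above about 21% made by adding two undisclosed values, limit read from the data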
ATG4B confirm: ATG4B protease inhibitors, retest, confirmation, biochemical, fluorescence, single concentration. shares compounds with ATG4B inh. ATG4B protease fluorescent substrate cleavage assay. inhibition, % at 8.33 µM. 320 tested, 92% active; in the data active means inhibition above about 39%
PLA2 ctr: PLA2 enzyme inhibition, counter-screen for ATG4B inhibitor project, biochemical, single concentration, uHTS hits; shares compounds with ATG4B inh; inhibition, % at 8.33 µM; purified PLA2, NBD-C6-HPC fluorescence, 45 min; 1,600 tested, 66% active; in the data active means inhibition above about 50%
Hits are given with their value; i = inactive; nt = no result shown. Shown are actives, neighbours in structure and some others; about 2.9% of the full set was active somewhere.

SMILES	ATG4B inh	TCR CD3 inh	HTRA1 inh	mABHD4 FP	SIAE inh	PRMT1 FP inh	PLA2 ctr	others
O=C(NNC(=O)c1cc2ccccc2o1)c1ccncc1	i	i	i	i	i	i	nt
CC(C)COC(=O)c1ccc(N2C(=O)c3ccccc3C2=O)cc1	45	i	i	i	i	i	i	ATG4B confirm=67
O=C1C=C(N2CCOCC2)c2ccccc2C1=O	64	i	i	i	i	i	i	ATG4B confirm=53
Cc1ccc(-n2c(SCc3cn4ccsc4n3)nc3ccccc3c2=O)cc1	74	i	i	i	i	i	79
O=C(NNc1cc(C(F)(F)F)nc2ccccc12)Nc1cccc(Cl)c1	85	i	i	i	i	i	85
COc1ccc(C(=O)/C=C/C(=O)N(CC(=O)NC2CCCCC2)Cc2ccccc2)c(O)c1	i	i	i	i	i	i	nt
N#Cc1ccc(S(=O)(=O)N2CCCc3nc(-c4ccc(F)cc4)ccc32)cc1	nt	i	nt	i	i	i	nt
COCC#Cc1ccc(CC[C@H]2O[C@H]3CC[C@H](CO)O[C@H]3C[C@H]2n2cc(C(C)(C)O)nn2)cc1	nt	nt	nt	i	i	i	nt
Cn1cccc1C(=O)NC(=O)COC(=O)CC12CC3CC(CC(Br)(C3)C1)C2	61	i	i	i	i	i	73
O=C(c1ccco1)N1CCN(C/C=C/c2ccccc2)CC1	i	i	i	i	i	i	nt
Cc1nc2sc(C(=O)NCc3ccncc3)c(N)c2c(C)c1Cl	nt	nt	nt	i	i	i	nt
O=C(c1nn(Cc2ccccc2)c(=O)c2ccccc12)N1CCN(C/C=C/c2ccccc2)CC1	49	i	i	i	i	i	55
CCc1nc(N2CCN(S(C)(=O)=O)CC2)c2c3c(sc2n1)CCCC3	47	i	i	i	i	i	i
N#Cc1ccc(Cn2ccc3ccc(-c4ccc5ccn(C(=O)C6CC6)c5c4)cc32)cc1	nt	nt	nt	i	i	i	nt
COc1ccccc1NS(=O)(=O)c1cccc(NC(=O)c2ccc3ccccc3n2)c1	i	i	i	i	i	i	nt
COc1ccc(OC)c(Nc2nc(-c3sc(NC(=O)C(C)(C)C)nc3C)cs2)c1	i	i	i	i	i	i	nt
COc1ccc(-c2c(C(=O)c3ccccc3)[nH]c(N)c2C(=O)NCCc2c[nH]c3ccccc23)cc1	nt	i	nt	i	i	i	nt
C[C@@H]1[C@@H](Sc2ccccc2)CC(=O)O[C@@H]1c1ccc(-c2ccccc2)cc1	i	i	i	i	i	i	nt
Cc1c(C(=O)Nc2nccs2)sc2nc(-c3cccs3)cc(C(F)(F)F)c12	50	i	i	i	i	i	i
CC(C)NC(=O)Nc1ccc2c(c1)C(=O)N([C@H](C)CO)C[C@H](C)[C@@H](CN(C)S(=O)(=O)c1ccccc1)O2	i	i	i	i	i	i	nt
COc1ccc(/C=N/Nc2ccc(C(F)(F)F)cc2[N+](=O)[O-])cc1O	i	i	i	i	i	i	nt
CCOC(=O)c1csc(NC(=O)C2CCCN(S(=O)(=O)c3ccc([N+](=O)[O-])cc3)C2)n1 (centres undefined)	nt	nt	nt	i	i	i	nt
Cc1ccccc1-c1cc(-c2ccccc2O)n[nH]1	58	i	i	i	i	i	65
NC(=O)Cn1cc(/C=N\NS(=O)(=O)c2ccc(Cl)cc2)c2ccccc21	i	i	i	i	i	i	nt
COC(=O)Cn1c(=O)c2c(n(Cc3ccccc3)c1=O)N/C(=C/c1ccc(Br)cc1)C2=O	54	i	i	i	i	i	61
Cc1ccc2cc(CN(CCN3CCOCC3)Cc3nnnn3Cc3ccco3)c(=O)[nH]c2c1C	i	i	i	i	i	i	nt
O=C(COC(=O)CC12CC3CC(CC(Br)(C3)C1)C2)NC(=O)NCc1ccco1	i	i	i	i	i	i	nt
CC(C)(C)c1ccc(-c2nc(NCc3cccnc3)c3ccccc3n2)cc1	68	i	i	i	i	i	82
